High-throughput results as filed in PubChem.
TAAR1 antag: antagonists of human TAAR1; Q96RJ0; CHO RD-HGA16 TAAR1, Fluo-8 calcium fluorescence, antagonist; inhibition, % at 3 µM; hit rate 1.5% among 360,000;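 active = inhibition above a per-plate cutoff, the mean inhibition of test compounds on that plate plus 3 SD, cut at about 49% in these data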;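 also: 0% = DMSO plus EC80 beta-PEA response and 100% = DMSO alone without agonist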
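Test system – hTAAR1-expressing CHO RD-HGA16 cells, Gα16-coupled · Reagent – β-PEA at EC80 concentration, post-compound challenge · Compound dosing – 3 µM, single point · Timing – 140 s kinetic read after compound, 140 s after agonist · Detection – Fluo-8 intracellular calcium dye fluorescence, real-time kinetic reads · Control set – DMSO and EC80 PEA controls · Repeats – n of 1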
TAAR1 ag: human TAAR1 agonism | CHO RD-HGA16 TAAR1, Fluo-8 calcium fluorescence; vehicle wells 0%, saturating PEA agonist 100% | activation, % at 3 µM | Q96RJ0 | hit rate 0.99% among 360,000 | AID 624467;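 active = activation above the mean activation of all test compounds in the run plus 3 SD, cut at about 38% in these data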
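Signal – calcium-sensitive Fluo-8 signal, excitation 470-495, emission 515-575 nm · System – RD-HGA16 (CHO) cells co-expressing Gα16 and hTAAR1 · Incubation – 17-24 h seeding, 75 min 37 °C dye, 30 min RT · Compound dosing – 3 µM single concentration · Repeats – no replicates (n 1)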
HTR2A ag: agonists of mouse serotonin 5-HT2A receptor (HTR2A); P35363; activation, % at 7.6 µM; AID 624169; hit rate 0.66% among 360,000; CHO-K1 mHTR2A beta-arrestin complementation, luminescence; percent of 30 µM serotonin response;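 active = activation above a run cutoff, the mean activation of all tested compounds plus 3 SD, cut at about 14% in these data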;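 also: 0% = plate median of compound wells and 100% = 30 µM serotonin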
B2AR ag: agonists of human beta-2 adrenergic receptor inducing internalization | P07550 | hit rate 0.43% among 340,000 | Am2.2-beta2AR cells, FAP receptor internalization, flow cytometry | response, % (no concentration beside the values);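 active = response above a set limit, near 3 SD of response in nonfluorescent compounds, cut at about 42% in these data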
MC4R antagonist: blocks human MC4R cAMP signaling. P32245. inhibition, % at 6.5 µM. MC4R-expressing cells, MTII-stimulated cAMP, LANCE TR-FRET. hit rate 0.48% among 360,000. AID 540295;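 active = inhibition above its plate's cutoff, the mean of tested wells on that plate plus 3 SD, cut at about 29% in these data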;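 also: 0% = Melanotan II alone and 100% = Melanotan II plus saturating MCL0020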
Target sequence (P32245 whole entry, looked up): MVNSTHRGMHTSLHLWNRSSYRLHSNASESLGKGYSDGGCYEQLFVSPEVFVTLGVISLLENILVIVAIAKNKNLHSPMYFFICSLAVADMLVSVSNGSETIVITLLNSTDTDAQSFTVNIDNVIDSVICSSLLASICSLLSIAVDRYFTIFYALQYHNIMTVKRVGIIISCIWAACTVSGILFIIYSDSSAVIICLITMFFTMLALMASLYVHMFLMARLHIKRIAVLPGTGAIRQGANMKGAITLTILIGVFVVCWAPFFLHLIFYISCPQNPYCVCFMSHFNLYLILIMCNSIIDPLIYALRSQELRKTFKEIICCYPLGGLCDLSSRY
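System: U2OS-MC4R stable cell line; Technique: Eu-cAMP/anti-cAMP TR-FRET, emission 671 nm; Repeats: single well per compound; Also added: Melanotan II; Dosing: one concentration, 6.5 µM nominal; Schedule: 30-min compound, 1-h challenge, 1-h detection, room temperature.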
MC4R barr agon: human MC4R agonism via beta-arrestin; P32245; U2OS MC4R beta-arrestin complementation, luminescence; percent of melanotan II response, DMSO zero; activation, % at 8.9 µM; hit rate 0.98% among 360,000; AID 540308;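 active = activation above a per-plate cutoff, the mean activation of sample wells on that plate plus 3 SD, cut at about 8% in these data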
TAAR1 ag confirm: confirmation of human TAAR1 agonists; shares compounds with TAAR1 ag; CHO RD-HGA16 TAAR1, Fluo-8 calcium fluorescence; scaled: DMSO 0%, maximal phenethylamine 100%; activation, % at 3 µM; hit rate 82% among 2,400; AID 651783;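 active = activation above a cutoff set at the run's mean compound activation plus 3 SD, cut at about 39% in these data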
Ga16 ag counter: nonselective agonism, TAAR1 counter-screen; shares compounds with TAAR1 ag; CHO-Ga16 parental, Fluo-8 calcium fluorescence; normalized to maximal ATP response, DMSO zero; activation, % at 3 µM; hit rate 50% among 2,400;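 active = activation above the run cutoff, the mean activation over all tested wells plus 3 SD, cut at about 12% in these data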;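 also: 0% = DMSO wells and 100% = maximal ATP response on the peak over basal ratio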
TAAR1 desensitize: TAAR1 response desensitization, agonist counter-screen; shares compounds with TAAR1 ag; AID 651951; inhibition, % at 3 µM; hit rate 46% among 2,400; CHO RD-HGA16 hTAAR1, Fluo-8 calcium, beta-PEA response inhibition;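 active = inhibition above the run cutoff, the mean inhibition of all test compounds plus 3 SD, cut at about 49% in these data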;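 also: beta-PEA stimulus applied at its EC80; loss of beta-PEA calcium signal after compound pretreatment read as receptor desensitization; 0% = DMSO with beta-PEA at EC80 and 100% = DMSO alone without agonist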
Ga16 antag count: nonselective Ga16 antagonist in TAAR1 agonist counter-screen; shares compounds with TAAR1 ag; CHO-Ga16 ATP-induced calcium, Fluo-8 fluorescence; inhibition, % at 3 µM; hit rate 39% among 2,400;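 active = inhibition above the plate's mean compound inhibition plus 3 SD, computed per plate, cut at about 22% in these data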;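 also: 0% = EC80 ATP with DMSO and 100% = DMSO wells without ATP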
Starred values were filed as active, the others as inactive; . = no result given. Most compounds without a hit are left out; they make up all but 4.3% or so of the library.

SMILES | TAAR1 antag | TAAR1 ag | HTR2A ag | B2AR ag | MC4R antagonist | MC4R barr agon | TAAR1 ag confirm | Ga16 ag counter | TAAR1 desensitize | Ga16 antag count
CCOc1ccccc1CN1CCNC(=O)C1CC(=O)N(C)CCc1ccccn1 (configuration not stated) | -19.6 | 54.4* | -2.2 | -2.6 | -3.6 | -2.0 | 60.3* | 5.6 | 18.1 | 0.9
CC(C)c1ccc(NC(=O)[C@@H](C)NC(=O)[C@@H]2Cc3ccccc3CN2)cc1 | -4.2 | 77.6* | -1.6 | -2.2 | 1.6 | -1.5 | 31.1 | 12.4* | -9.3 | 4.4
COCc1[nH]nc2c1C(c1cccc(C(F)(F)F)c1)N(c1ccc(OC)cc1)C2=O (configuration not stated) | -14.7 | 1.1 | . | . | . | . | . | . | . | .
CCN(CC)c1ccc(/C=C2\C(=O)c3ccc(C(=O)O)cc3C2=O)cc1 | 85.6* | 124.8* | -1.3 | . | 11.9 | -3.9 | 143.9* | 162.6* | 89.0* | 92.0*
Nc1[nH]c(C(=O)c2ccccc2)c(-c2ccc(Cl)cc2Cl)c1C(=O)c1ccc(Cl)c(Cl)c1 | -26.6 | 10.0 | -0.9 | . | . | . | . | . | . | .
CN(CCc1ccccc1)c1cc2c(c3c1ccn3C)C1CCC2O1 (configuration not stated) | 69.0* | 77.8* | 4.6 | . | . | . | 94.1* | 1.9 | 78.5* | 5.1
O=C(O)c1ccc(N/N=C/c2ccc(-c3ccccc3Cl)o2)cc1 | 36.9 | 97.1* | -3.1 | -8.9 | 7.2 | -2.2 | 56.4* | 39.1* | 29.8 | 20.1
CC1CCc2sc(C(=O)OCC(=O)NCc3ccccc3)cc2C1 (configuration not stated) | 38.7 | 43.2* | -4.8 | 1.0 | -16.2 | 1.6 | -1.0 | 0.5 | 0.5 | 7.8
COC(=O)C1=C(C)N(Cc2cccc(C(F)(F)F)c2)C(=NCC2CC2)NC1c1ccc(F)cc1 (configuration not stated) | 101.4* | 96.0* | . | . | . | . | 101.3* | 71.9* | 94.1* | 80.6*
COc1ccc(Nc2cc(C)nc(N3CCOCC3)n2)cc1 | 2.9 | 48.5* | -2.8 | 5.2 | 5.7 | -0.3 | 70.1* | 4.7 | 38.3 | 5.8
O=C(NCCc1ccc(Cl)cc1)c1ncn[nH]1 | -13.4 | 48.1* | -2.1 | -7.4 | 4.5 | -1.4 | 45.6* | 3.1 | 6.7 | 4.3
C/C(=N\NC(=O)c1cc(C)nc2ccccc12)c1cccc(Cl)c1 | -18.1 | 19.9 | -0.1 | -4.1 | 2.9 | -4.9 | . | . | . | .
COCc1cc(N2CCN(C(=O)OC(C)(C)C)C[C@H]2C)ccc1N1CCN(Cc2ccccc2)[C@H](C)C1 | 0.6 | 4.3 | . | . | . | . | . | . | . | .
CCC(=O)NC(=S)Nc1ccccc1OC | -7.5 | 6.2 | 2.4 | -4.2 | 5.1 | -0.2 | . | . | . | .
O=S1(=O)CC(N2CCCC2)CN1Cc1ccccc1 (configuration not stated) | -6.9 | -0.2 | -3.1 | . | . | . | . | . | . | .
COc1ccc2c(c1)C1(C)CC(C)(C)N2C(=O)N1c1ccccc1 (configuration not stated) | 10.7 | 44.1* | -0.3 | 3.9 | 8.8 | -1.7 | 15.7 | 8.3 | 3.2 | 9.7
N=C1/C(=C\c2coc3ccccc3c2=O)C(=O)N=C2SC(c3ccncc3)=NN12 | 104.2* | 174.5* | 1.2 | -8.0 | -6.0 | 0.7 | 80.8* | 87.0* | 87.9* | 77.7*
Cn1nnnc1SCC(=O)NC1CCCC1 | -12.7 | 4.0 | 1.4 | -2.4 | 15.6 | 0.8 | . | . | . | .
